Source: ChEMBL document CHEMBL2440018 (J Med Chem, 2013)
Active and inactive are the calls of the source. No cut-off for these calls is given here.

Columns and labels:
Liver [1] = test: Metabolic stability in rat liver S9 fraction assessed as formation of {4-[4-(1-Oxo-1lambda4-thiiran-2-ylmethanesulfonyl)-phenoxy]-phenyl}-carbamic acid methyl ester at 50 uM after 30 mins by reversed-phase LC/MS analysis; assay type: ADME, subcellular; conditions: s9, 0.5 h
Method in brief: (§1)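 50 µM compound was incubated with rat liver S9 (1.0 mg) and 0.5 mM NADPH in 50 mM potassium phosphate, pH 7.4, at 37 °C for 30 min. The reaction was stopped with one volume of acetonitrile and centrifuged. Metabolites in the supernatant were identified by reversed-phase LC/ESI-QTOF mass spectrometry.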

Liver [2] = test: Metabolic stability in rat liver S9 fraction assessed as formation of 4-(4-(methoxycarbonylamino)phenoxy)benzenesulfinic acid at 50 uM after 30 mins by reversed-phase LC/MS analysis; assay type: ADME, subcellular; conditions: s9, 0.5 h; method in brief: as §1
Liver [3] = test: Metabolic stability in rat liver S9 fraction assessed as formation of 4-(4-(thiiran-2-ylmethylsulfonyl)phenoxy)aniline at 50 uM after 30 mins by reversed-phase LC/MS analysis; assay type: ADME, subcellular; conditions: s9, 0.5 h; method in brief: as §1
Liver [4] = test: Half life in rat liver S9 fraction at 10 uM by reversed-phase UPLC/ESI-MRM analysis; assay type: ADME, subcellular; conditions: s9, 10 µM
Method in brief: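 Male rat liver S9 (1.0 mg) with 0.5 mM NADPH and 10 µM compound (both final) in 50 mM potassium phosphate, pH 7.4, at 37 °C, sampled over time. Aliquots were stopped with acetonitrile containing internal standard, and the supernatant was run by UPLC/ESI-MRM. Half-lives used first-order kinetics on peak-area ratios to internal standard.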

[5] = molecular target: MMP-2/MMP-9 (Homo sapiens) (UniProt P08253+P14780); test: Selectivity ratio of Ki for human recombinant MMP-9 catalytic domain to Ki for human recombinant MMP-2
[6] = molecular target: T1, Matrilysin (Homo sapiens) (UniProt P09237); test: Inhibition of human recombinant MMP-7 at 50 uM by fluorescence spectrophotometric analysis relative to control
T1 sequence (whole entry): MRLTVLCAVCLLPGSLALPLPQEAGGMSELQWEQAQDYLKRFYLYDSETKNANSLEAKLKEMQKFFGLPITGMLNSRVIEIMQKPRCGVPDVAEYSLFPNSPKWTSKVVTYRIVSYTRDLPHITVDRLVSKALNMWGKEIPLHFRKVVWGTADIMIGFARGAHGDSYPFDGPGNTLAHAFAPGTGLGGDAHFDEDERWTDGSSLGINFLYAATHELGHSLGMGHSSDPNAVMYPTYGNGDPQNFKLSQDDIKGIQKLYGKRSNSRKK

[7] = molecular target: Stromelysin-1 (Homo sapiens) (UniProt P08254); test: Inhibition of human recombinant MMP-3 catalytic domain at 50 uM by fluorescence spectrophotometric analysis relative to control
[8] = molecular target: T2, Interstitial collagenase (Homo sapiens) (UniProt P03956); test: Inhibition of human recombinant MMP-1 catalytic domain at 50 uM by fluorescence spectrophotometric analysis relative to control
T2 sequence (whole entry): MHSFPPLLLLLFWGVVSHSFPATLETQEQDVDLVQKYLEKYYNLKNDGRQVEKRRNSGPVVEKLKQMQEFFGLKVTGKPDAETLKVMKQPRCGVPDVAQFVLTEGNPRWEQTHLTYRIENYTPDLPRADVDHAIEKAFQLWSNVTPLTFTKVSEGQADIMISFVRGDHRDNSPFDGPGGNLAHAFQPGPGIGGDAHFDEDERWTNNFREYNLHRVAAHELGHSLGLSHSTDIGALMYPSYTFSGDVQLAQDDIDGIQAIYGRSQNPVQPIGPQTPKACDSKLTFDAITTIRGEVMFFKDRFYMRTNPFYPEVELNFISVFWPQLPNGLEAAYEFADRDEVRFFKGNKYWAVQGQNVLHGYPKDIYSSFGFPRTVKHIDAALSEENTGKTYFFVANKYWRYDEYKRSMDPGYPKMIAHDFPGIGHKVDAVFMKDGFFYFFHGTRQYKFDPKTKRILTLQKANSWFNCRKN

[9] = molecular target: Matrix metalloproteinase-14 (Homo sapiens, UniProt P50281); test: Inhibition of human recombinant MMP-14 catalytic domain using MOCAcPLGLA2pr(Dnp)AR-NH2 as substrate by fluorescence spectrophotometric analysis
[10] = molecular target: 72 kDa type IV collagenase (Homo sapiens, UniProt P08253); test: Inhibition of human recombinant MMP-2 using MOCAcPLGLA2pr(Dnp)AR-NH2 as substrate by fluorescence spectrophotometric analysis
[11] = Ratio of AUC in brain to plasma in C57Bl/6J mouse assessed as 4-(4-(thiiran-2-ylmethylsulfonyl)phenoxy)phenol at 25 mg/kg, sc; assay type: ADME, organism-based; parameters: dose 25 mg/kg, route subcutaneous
Plasma [12] = test: Elimination half life in C57Bl/6J mouse plasma assessed as 4-(4-(thiiran-2-ylmethylsulfonyl)phenoxy)phenol at 25 mg/kg, sc; assay type: ADME, organism-based; parameters: dose 25 mg/kg, route subcutaneous; conditions: in vivo
Method in brief: (§2)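 Mice were dosed sc once at 25 mg/kg; plasma and perfused brain (n = 3 per time point) were quantified by UPLC/ESI-MRM. AUC0-last came from the mean concentration-time curve by the trapezoidal rule, and AUC0-∞ = AUC0-last + Clast/k. α and β half-lives came from linear regression on the linear portion of the concentration-time data, with t1/2 = ln2/k.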

Brain [13] = test: Elimination half life in C57Bl/6J mouse brain assessed as 4-(4-(thiiran-2-ylmethylsulfonyl)phenoxy)phenol at 25 mg/kg, sc; assay type: ADME, organism-based; parameters: dose 25 mg/kg, route subcutaneous; conditions: in vivo; method in brief: as §2
Plasma [14] = test: Primary phase half life in C57Bl/6J mouse plasma assessed as 4-(4-(thiiran-2-ylmethylsulfonyl)phenoxy)phenol at 25 mg/kg, sc; assay type: ADME, organism-based; parameters: dose 25 mg/kg, route subcutaneous; conditions: in vivo; method in brief: as §2
Plasma [15] = test: AUC (0 to infinity) in C57Bl/6J mouse plasma assessed as 4-(4-(thiiran-2-ylmethylsulfonyl)phenoxy)phenol at 25 mg/kg, sc; assay type: ADME, organism-based; parameters: time infinity, dose 25 mg/kg, route subcutaneous; conditions: in vivo; method in brief: as §2
Brain [16] = test: AUC (0 to infinity) in C57Bl/6J mouse brain assessed as 4-(4-(thiiran-2-ylmethylsulfonyl)phenoxy)phenol at 25 mg/kg, sc; assay type: ADME, organism-based; parameters: time infinity, dose 25 mg/kg, route subcutaneous; conditions: in vivo; method in brief: as §2
Plasma [17] = test: AUC (0 to last) in C57Bl/6J mouse plasma assessed as 4-(4-(thiiran-2-ylmethylsulfonyl)phenoxy)phenol at 25 mg/kg, sc; assay type: ADME, organism-based; parameters: time 0 - last, dose 25 mg/kg, route subcutaneous; conditions: in vivo; method in brief: as §2
Brain [18] = test: AUC (0 to last) in C57Bl/6J mouse brain assessed as 4-(4-(thiiran-2-ylmethylsulfonyl)phenoxy)phenol at 25 mg/kg, sc; assay type: ADME, organism-based; parameters: dose 25 mg/kg, route subcutaneous; conditions: in vivo; method in brief: as §2
Brain [19] = test: Drug uptake in C57Bl/6J mouse brain assessed as 4-(4-(thiiran-2-ylmethylsulfonyl)phenoxy)phenol measured per mg of tissue at 25 mg/kg, sc measured at 4 hrs by reversed phase UPLC/ESI-MRM analysis; assay type: ADME, organism-based; parameters: dose 25 mg/kg, route subcutaneous; conditions: in vivo
Method in brief: (§3)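 Female C57Bl/6J mice (6–8 weeks, 16–19 g) received a single 100 µL sc dose equivalent to 25 mg/kg, in 10% DMSO/25% Tween 80/65% water or 80% propylene glycol/20% DMSO. Terminal heparinised vena cava blood gave plasma, and saline-perfused whole brain was taken; n = 3 per time point. Acetonitrile extracts with internal standard were run by UPLC/ESI-MRM against matrix calibration curves, linear 0.05–5 µM.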

Brain [20] = test: Drug uptake in C57Bl/6J mouse brain assessed as 4-(4-(thiiran-2-ylmethylsulfonyl)phenoxy)phenol measured per mg of tissue at 25 mg/kg, sc measured at 20 mins by reversed phase UPLC/ESI-MRM analysis; assay type: ADME, organism-based; parameters: dose 25 mg/kg, route subcutaneous; conditions: in vivo; method in brief: as §3
Plasma [21] = test: Plasma concentration in C57Bl/6J mouse assessed as 4-(4-(thiiran-2-ylmethylsulfonyl)phenoxy)phenol at 25 mg/kg, sc measured at 4 hrs by reversed phase UPLC/ESI-MRM analysis; assay type: ADME, organism-based; parameters: dose 25 mg/kg, route subcutaneous; conditions: in vivo; method in brief: as §3
Plasma [22] = test: Plasma concentration in C57Bl/6J mouse assessed as 4-(4-(thiiran-2-ylmethylsulfonyl)phenoxy)phenol at 25 mg/kg, sc measured at 10 mins by reversed phase UPLC/ESI-MRM analysis; assay type: ADME, organism-based; parameters: dose 25 mg/kg, route subcutaneous; conditions: in vivo; method in brief: as §3
Plasma [23] = test: Metabolic stability in C57Bl/6J mouse plasma assessed as formation of 4-(4-(thiiran-2-ylmethylsulfonyl)phenoxy)phenol at 25 mg/kg, sc measured at 10 to 240 mins; assay type: ADME, organism-based; parameters: dose 25 mg/kg, route subcutaneous; conditions: in vivo; method in brief: as §3
Brain [24] = test: Metabolic stability in C57Bl/6J mouse brain assessed as formation of 4-(4-(thiiran-2-ylmethylsulfonyl)phenoxy)phenol at 25 mg/kg, sc measured at 10 to 240 mins; assay type: ADME, organism-based; parameters: dose 25 mg/kg, route subcutaneous; conditions: in vivo; method in brief: as §3
Liver [25] = test: Metabolic stability in rat liver S9 fraction assessed as formation of Ethyl-carbamic acid 4-[4-(1-oxo-1lambda4-thiiran-2-ylmethanesulfonyl)-phenoxy]-phenyl ester at 50 uM after 30 mins by reversed-phase LC/MS analysis; assay type: ADME, subcellular; conditions: s9, 0.5 h; method in brief: as §1
Liver [26] = test: Metabolic stability in rat liver S9 fraction assessed as formation of 4-(4-(ethylcarbamoyloxy)phenoxy)benzenesulfinic acid at 50 uM after 30 mins by reversed-phase LC/MS analysis; assay type: ADME, subcellular; conditions: s9, 0.5 h; method in brief: as §1
Liver [27] = test: Metabolic stability in rat liver S9 fraction assessed as formation of 4-(4-(thiiran-2-ylmethylsulfonyl)phenoxy)phenol at 50 uM after 30 mins by reversed-phase LC/MS analysis; assay type: ADME, subcellular; conditions: s9, 0.5 h; method in brief: as §1
[28] = molecular target: MMP-2/MMP-14 (Homo sapiens) (UniProt P50281+P08253); test: Selectivity ratio of Ki for human recombinant MMP-14 catalytic domain to Ki for human recombinant MMP-2
Homo sapiens = species on record: Homo sapiens; test: Selectivity ratio of Ki for human recombinant MMP-8 catalytic domain to Ki for human recombinant MMP-2
Neutrophil collagenase = Neutrophil collagenase (Homo sapiens, UniProt P22894); test: Inhibition of human recombinant MMP-8 catalytic domain using […] as substrate by fluorescence spectrophotometric analysis
[29] = molecular target: Matrix metalloproteinase-9 (Homo sapiens, UniProt P14780); test: Inhibition of human recombinant MMP-9 catalytic domain using MOCAcPLGLA2pr(Dnp)AR-NH2 as substrate by fluorescence spectrophotometric analysis
Matrix metalloproteinase-9, sequence (P14780 whole entry, the tested form may be a part): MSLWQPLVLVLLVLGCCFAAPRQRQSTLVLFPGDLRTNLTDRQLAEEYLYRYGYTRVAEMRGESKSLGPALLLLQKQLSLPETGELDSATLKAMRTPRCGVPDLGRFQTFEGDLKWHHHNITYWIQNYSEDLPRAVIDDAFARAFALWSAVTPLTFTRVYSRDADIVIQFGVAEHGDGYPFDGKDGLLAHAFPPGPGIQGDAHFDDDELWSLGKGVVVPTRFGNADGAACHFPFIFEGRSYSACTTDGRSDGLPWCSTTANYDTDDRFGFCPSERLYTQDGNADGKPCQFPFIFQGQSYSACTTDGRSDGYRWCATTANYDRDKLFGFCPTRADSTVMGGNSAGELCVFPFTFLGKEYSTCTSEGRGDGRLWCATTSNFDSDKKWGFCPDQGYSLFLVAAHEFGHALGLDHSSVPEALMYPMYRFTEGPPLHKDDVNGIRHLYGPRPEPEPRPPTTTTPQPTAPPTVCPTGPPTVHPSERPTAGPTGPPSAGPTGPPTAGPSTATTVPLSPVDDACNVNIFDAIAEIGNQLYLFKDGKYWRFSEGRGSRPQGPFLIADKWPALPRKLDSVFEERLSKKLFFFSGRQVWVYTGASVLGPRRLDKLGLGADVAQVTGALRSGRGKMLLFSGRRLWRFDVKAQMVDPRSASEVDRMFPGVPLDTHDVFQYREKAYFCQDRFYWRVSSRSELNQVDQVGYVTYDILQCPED

72 kDa type IV collagenase, sequence (P08253 whole entry): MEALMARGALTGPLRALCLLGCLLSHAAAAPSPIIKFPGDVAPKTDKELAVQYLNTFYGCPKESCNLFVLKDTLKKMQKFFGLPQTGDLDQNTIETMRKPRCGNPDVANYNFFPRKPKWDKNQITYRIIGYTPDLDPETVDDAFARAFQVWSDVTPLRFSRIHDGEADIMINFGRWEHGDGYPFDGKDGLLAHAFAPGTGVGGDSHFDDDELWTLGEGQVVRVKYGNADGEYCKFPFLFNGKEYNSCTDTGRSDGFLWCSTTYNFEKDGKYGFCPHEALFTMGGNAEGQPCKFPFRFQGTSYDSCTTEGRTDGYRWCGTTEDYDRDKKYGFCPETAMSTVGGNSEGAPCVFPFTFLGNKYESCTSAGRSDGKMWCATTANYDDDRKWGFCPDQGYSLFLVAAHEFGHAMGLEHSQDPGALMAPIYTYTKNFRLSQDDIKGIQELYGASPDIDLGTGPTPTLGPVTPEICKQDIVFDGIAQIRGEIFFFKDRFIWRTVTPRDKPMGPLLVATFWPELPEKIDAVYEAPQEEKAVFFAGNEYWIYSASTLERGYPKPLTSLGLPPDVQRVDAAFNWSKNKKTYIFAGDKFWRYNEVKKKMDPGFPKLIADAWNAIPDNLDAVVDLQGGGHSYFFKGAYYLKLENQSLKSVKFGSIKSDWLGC
Neutrophil collagenase, sequence (P22894 whole entry, the tested form may be a part): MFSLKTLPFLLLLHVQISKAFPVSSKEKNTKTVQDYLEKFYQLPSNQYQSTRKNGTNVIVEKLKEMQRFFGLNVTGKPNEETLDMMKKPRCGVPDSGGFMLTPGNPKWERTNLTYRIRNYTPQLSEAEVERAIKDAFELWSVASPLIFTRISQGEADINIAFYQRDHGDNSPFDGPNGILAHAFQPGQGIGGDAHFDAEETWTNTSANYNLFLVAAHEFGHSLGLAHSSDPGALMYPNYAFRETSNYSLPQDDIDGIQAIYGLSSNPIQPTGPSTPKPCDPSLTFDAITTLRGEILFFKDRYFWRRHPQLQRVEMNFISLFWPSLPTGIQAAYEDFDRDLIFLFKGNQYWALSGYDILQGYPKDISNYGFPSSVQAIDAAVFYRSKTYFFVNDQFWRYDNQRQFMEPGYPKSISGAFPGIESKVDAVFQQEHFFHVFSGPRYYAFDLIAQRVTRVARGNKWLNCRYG

## COC(=O)Nc1ccc(Oc2ccc(S(=O)(=O)CC3CS3)cc2)cc1 (stereo not drawn)
Liver [1]
  Stability: Unstable
Liver [2]
  Stability: Unstable
Liver [3]
  Stability: Unstable
Liver [4]
  t1/2: 0.293 h
[5]
  Ratio Ki: 2
[6]
  inhibition: inactive
[7]
  inhibition: 38%
[8]
  inhibition: inactive
[9]
  Ki: 2.6 µM
[10]
  Ki: 0.05 µM

## CCNC(=O)Oc1ccc(Oc2ccc(S(=O)(=O)CC3CS3)cc2)cc1 (stereo not drawn)
[11]
  Ratio AUC: 1.64
Plasma [12]
  beta t1/2: 7.7 h
Brain [13]
  beta t1/2: 8.88 h
Plasma [14]
  alphat1/2: 41.3 min
Plasma [15]
  AUC: 69.9 µM·min
Brain [16]
  AUC: 129 pmol·min/mg
Plasma [17]
  AUClast: 54 µM·min
Brain [18]
  AUClast: 88.8 pmol·min/mg
Brain [19]
  Drug uptake: 0.255 pmol
Brain [20]
  Drug uptake: 1.35 pmol
Plasma [21]
  concentration: 114 nM
Plasma [22]
  concentration: 1240 nM
Plasma [23]
  Stability: Unstable
Brain [24]
  Stability: Unstable
Liver [25]
  Stability: Unstable
Liver [26]
  Stability: Unstable
Liver [27]
  Stability: Unstable
Liver [4]
  t1/2: 0.38 h
[28]
  Ratio Ki: 20
Homo sapiens
  Ratio Ki: 20
[5]
  Ratio Ki: 20
Neutrophil collagenase
  Ki: 15 µM
[6]
  inhibition: inactive
[7]
  inhibition: 37%
[8]
  inhibition: inactive
[9]
  Ki: 17 µM
[29]
  Ki: 12 µM
[10]
  Ki: 0.55 µM
